Measured values as given in ChEMBL document CHEMBL4715765, “Fluoro analogs of bioactive oxy-sterols: Synthesis of an EBI2 agonist with enhanced metabolic stability” (Bioorg Med Chem Lett, 2016).

How the values were obtained:
[1] = molecular target: T1, G-protein coupled receptor 183 (Homo sapiens, UniProt P32249); assay: Agonist activity at Go2-q-coupled EBI2 (unknown origin) expressed in COS7 cell membranes assessed as stimulation of [35S]GTPgammaS binding preincubated for 20 mins followed by [35S]GTPgammaS addition and measured after 1 hr by scintillation counting analysis; assay type: functional, Membrane
T1 sequence (P32249 whole entry): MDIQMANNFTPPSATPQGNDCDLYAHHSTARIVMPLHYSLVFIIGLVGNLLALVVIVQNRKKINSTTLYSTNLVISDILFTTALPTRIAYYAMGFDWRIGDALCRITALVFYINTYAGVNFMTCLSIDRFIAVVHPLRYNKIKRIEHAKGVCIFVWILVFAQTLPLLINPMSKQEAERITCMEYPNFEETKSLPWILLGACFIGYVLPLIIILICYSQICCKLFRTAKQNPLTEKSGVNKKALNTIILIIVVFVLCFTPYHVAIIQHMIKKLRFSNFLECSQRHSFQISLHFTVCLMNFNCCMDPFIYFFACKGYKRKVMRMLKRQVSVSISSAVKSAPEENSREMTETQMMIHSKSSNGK
How it was run: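 [35S]GTPγS binding measured in membranes of COS7 cells transiently transfected with human, rat or mouse EBI2, with receptor coupled through Go2. Compounds tested as concentration-response series (log M plots) to give EC50 and % Emax for each species' receptor.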

[2] = molecular target: T1, G-protein coupled receptor 183; assay: Agonist activity at Go2-q-coupled human EBI2 expressed in COS7 cell membranes assessed as stimulation of [35S]GTPgammaS binding preincubated for 20 mins followed by [35S]GTPgammaS addition and measured after 1 hr by scintillation counting analysis; assay type: functional, Membrane
How it was run: (§1)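 [35S]GTPγS binding measured on COS7 cells transiently transfected with human, rat or mouse EBI2, using a Gαo2 chimera set-up. Concentration-response testing ran up to a top concentration of 1. EC50 and % Emax were taken from the curves, with Emax referenced to 7α,25-OHC.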

[3] = molecular target: G-protein coupled receptor 183 (Rattus norvegicus, UniProt D4A7K7); assay: Agonist activity at Go2-q-coupled rat EBI2 expressed in COS7 cell membranes assessed as stimulation of [35S]GTPgammaS binding preincubated for 20 mins followed by [35S]GTPgammaS addition and measured after 1 hr by scintillation counting analysis; design: species or system Membrane; how it was run: as §1
G-protein coupled receptor 183 (Rattus norvegicus, UniProt D4A7K7), sequence (D4A7K7 whole entry): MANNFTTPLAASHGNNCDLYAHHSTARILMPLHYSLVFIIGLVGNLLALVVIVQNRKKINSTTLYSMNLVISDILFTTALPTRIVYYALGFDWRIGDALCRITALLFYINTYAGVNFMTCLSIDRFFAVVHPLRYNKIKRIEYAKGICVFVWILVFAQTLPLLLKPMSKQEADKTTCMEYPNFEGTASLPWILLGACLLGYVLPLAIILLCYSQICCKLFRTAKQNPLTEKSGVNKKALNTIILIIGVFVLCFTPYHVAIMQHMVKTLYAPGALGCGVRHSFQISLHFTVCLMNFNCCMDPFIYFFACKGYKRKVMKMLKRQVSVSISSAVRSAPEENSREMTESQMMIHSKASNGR

[4] = molecular target: G-protein coupled receptor 183 (Mus musculus, UniProt Q3U6B2); assay: Agonist activity at Go2-q-coupled mouse EBI2 expressed in COS7 cell membranes assessed as stimulation of [35S]GTPgammaS binding preincubated for 20 mins followed by [35S]GTPgammaS addition and measured after 1 hr by scintillation counting analysis; assay type: functional, Membrane; how it was run: as §1
G-protein coupled receptor 183 (Mus musculus, UniProt Q3U6B2), sequence (Q3U6B2 whole entry): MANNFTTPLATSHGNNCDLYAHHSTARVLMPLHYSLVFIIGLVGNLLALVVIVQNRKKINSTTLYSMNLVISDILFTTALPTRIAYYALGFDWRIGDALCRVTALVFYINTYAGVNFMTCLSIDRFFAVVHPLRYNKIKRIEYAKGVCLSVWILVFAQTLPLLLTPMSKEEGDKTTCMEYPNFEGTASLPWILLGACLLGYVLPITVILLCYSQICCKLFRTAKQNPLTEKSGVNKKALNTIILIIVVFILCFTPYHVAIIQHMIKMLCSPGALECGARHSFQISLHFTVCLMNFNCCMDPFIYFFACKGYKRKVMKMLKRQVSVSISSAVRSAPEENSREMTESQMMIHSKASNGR

[5] = molecular target: T1, G-protein coupled receptor 183; assay: Agonist activity at Go2-q-coupled human EBI2 expressed in COS7 cell membranes assessed as stimulation of [35S]GTPgammaS binding at 1 uM preincubated for 20 mins followed by [35S]GTPgammaS addition and measured after 1 hr by scintillation counting analysis relative to control; assay type: functional; details: Membrane, filed as agonist, time 80.0 min; how it was run: as §1
[6] = molecular target: G-protein coupled receptor 183 (Rattus norvegicus) (UniProt D4A7K7); assay: Agonist activity at Go2-q-coupled rat EBI2 expressed in COS7 cell membranes assessed as stimulation of [35S]GTPgammaS binding at 1 uM preincubated for 20 mins followed by [35S]GTPgammaS addition and measured after 1 hr by scintillation counting analysis relative to control; details: Membrane, filed as agonist, time 80.0 min; how it was run: as §1
G-protein coupled receptor 183 (Rattus norvegicus), sequence (D4A7K7 whole entry): as the sequence (D4A7K7 whole entry) above

[7] = molecular target: G-protein coupled receptor 183 (Mus musculus) (UniProt Q3U6B2); assay: Agonist activity at Go2-q-coupled mouse EBI2 expressed in COS7 cell membranes assessed as stimulation of [35S]GTPgammaS binding at 1 uM preincubated for 20 mins followed by [35S]GTPgammaS addition and measured after 1 hr by scintillation counting analysis relative to control; assay type: functional; details: Membrane, filed as agonist, time 80.0 min; how it was run: as §1
G-protein coupled receptor 183 (Mus musculus), sequence (Q3U6B2 whole entry): as the sequence (Q3U6B2 whole entry) above

[8] = Metabolic stability in mouse liver microsomes assessed as half life; assay type: ADME, Microsome
[9] = Metabolic stability in rat liver microsomes assessed as half life; assay type: ADME, Microsome
[10] = Metabolic stability in human liver microsomes assessed as half life; assay type: ADME, Microsome
[11] = Elimination half-life in po dosed mouse; assay type: ADME, organism-based; details: in vivo, read-out: beta t1/2 (converted)
[12] = Cmax in mouse at 20 mg/kg, sc; assay type: ADME, organism-based; design: route subcutaneous, dose 20 mg/kg; details: in vivo
[13] = Tmax in mouse at 20 mg/kg, sc; assay type: ADME, organism-based; details: in vivo
[14] = Cmax in mouse at 20 mg/kg, ip; assay type: ADME, organism-based; design: route intraperitoneal, dose 20 mg/kg; details: in vivo
[15] = Tmax in mouse at 20 mg/kg, ip; assay type: ADME, organism-based; details: in vivo
[16] = AUClast in mouse at 20 mg/kg, ip; assay type: ADME, organism-based; design: route intraperitoneal, time 0 - last, dose 20 mg/kg; details: in vivo
[17] = Terminal half life in mouse at 20 mg/kg, ip; assay type: ADME, organism-based; details: in vivo, read-out: beta t1/2 (converted)
[18] = AUClast in mouse at 20 mg/kg, sc; assay type: ADME, organism-based; design: time 0 - last, route subcutaneous, dose 20 mg/kg; details: in vivo
[19] = Terminal half life in mouse at 20 mg/kg, sc; assay type: ADME, organism-based; details: in vivo, read-out: beta t1/2 (converted)

| Compound | EC50 [1] [nM] | EC50 [2] [nM] | EC50 [3] [nM] | EC50 [4] [nM] | Emax [5] [%] | Emax [6] [%] | Emax [7] [%] | half-life [8] [min] | half-life [9] [min] | half-life [10] [min] | also measured |
| --- | --- | --- | --- | --- | --- | --- | --- | --- | --- | --- | --- |
| C[C@H](CCCC(C)(C)O)[C@H]1CC[C@H]2[C@@H]3[C@@H](O)C=C4C[C@@H](O)CC[C@]4(C)[C@H]3CC[C@]12C | 2.1 | – | – | – | – | – | – | – | – | – | – |
| C[C@H](CCCC(C)(C)O)[C@H]1CC[C@H]2[C@H]3[C@H](CC[C@]12C)[C@@]1(C)CC[C@H](O)CC1=C[C@@]3(O)C(F)(F)F | – | 4.1 | 14.4 | 14.4 | 100 | 88 | 60 | – | – | – | – |
| C[C@H](CCCC(C)(C)O)[C@H]1CC[C@H]2[C@H]3[C@H](CC[C@]12C)[C@@]1(C)CC[C@H](O)CC1=C[C@]3(O)C(F)(F)F | – | 0.102 | 1.08 | 1.64 | 122 | 116 | 136 | > 180 | 31 | 131 | half-life [11]: 600 min |
| CC(CO)CCC[C@@H](C)[C@H]1CC[C@H]2[C@H]3C(CC[C@]12C)[C@@]1(C)CC[C@H](O)CC1=C[C@H]3O (single isomer, unassigned) | 1.3 | – | – | – | – | – | – | – | – | – | – |
| C[C@H](CCCC(C)(C)O)[C@H]1CC[C@H]2[C@@H]3[C@H](O)C=C4C[C@@H](O)CC[C@]4(C)[C@H]3CC[C@]12C | 0.14 | 0.032 | 1.31 | 0.702 | 100 | 100 | 100 | 11 | 15 | 30 | Cmax [12]: 4340 ng/mL; Tmax [13]: 19.8 min; Cmax [14]: 4460 ng/mL; Tmax [15]: 15 min; AUC(0-t) [16]: 2940 ng·h/mL; half-life [17]: 24 min; AUC(0-t) [18]: 3140 ng·h/mL; half-life [19]: 30 min |
| CC(CO)CCC[C@@H](C)[C@H]1CC[C@H]2[C@H]3C(CC[C@]12C)[C@@]1(C)CC[C@H](O)CC1=C[C@@H]3O (single isomer, unassigned) | 51 | – | – | – | – | – | – | – | – | – | – |
